Values after ≈ are worked out from the molar mass of the structure shown. Active and inactive are the calls of the source.
Assays:
Acinetobacter baumannii [1] = assay: Antibacterial activity against abeS sigma abeS-deficient Acinetobacter baumannii AC0037 by CLSI broth microdilution method; format: functional
Acinetobacter baumannii [2] = assay: Antibacterial activity against abeS-deficient Acinetobacter baumannii AC0037 by CLSI broth microdilution method; format: functional
Acinetobacter baumannii [3] = assay: Ratio of MIC for Acinetobacter baumannii AC0037 to MIC for abeS-deficient Acinetobacter baumannii AC0037; format: functional
Method in brief: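 MICs were determined by broth dilution and interpreted per CLSI criteria for the parental A. baumannii AC0037 and its abeS null mutant. The mutant was made by electroporating a plasmid carrying abeS disrupted by a kanamycin-resistance cassette, for double homologous recombination, and selected on 50 μg/ml kanamycin plus 80 μg/ml ticarcillin. The ratio is the parental MIC over the mutant MIC.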

Escherichia coli [4] = assay: Ratio of MIC for Escherichia coli KAM32 harboring recombinant plasmid pVBS1 encoding Acinetobacter baumannii abeS gene to MIC for Escherichia coli KAM32 harboring plasmid pUC18
Escherichia coli [5] = assay: Antibacterial activity against Escherichia coli KAM32 harboring plasmid pUC18 by CLSI broth microdilution method; format: functional
Escherichia coli [6] = assay: Antibacterial activity against Escherichia coli KAM32 harboring recombinant plasmid pVBS1 encoding Acinetobacter baumannii abeS gene by CLSI broth microdilution method; format: functional
Acinetobacter baumannii [7] = assay: Antibacterial activity against Acinetobacter baumannii AC0037 by CLSI broth microdilution method; format: functional
Escherichia coli [8] = assay: Antibacterial activity against Escherichia coli KAM32 harboring plasmid pUC18 by CLSI broth microdilution method in presence of 25 ug/ml efflux pump inhibitor CCCP; format: functional
Escherichia coli [9] = assay: Antibacterial activity against Escherichia coli KAM32 harboring recombinant plasmid pVBS1 encoding Acinetobacter baumannii abeS gene by CLSI broth microdilution method in presence of 25 ug/ml efflux pump inhibitor CCCP; format: functional
[10] = biological target: T1, QacEdelta1 SMR family efflux pump (Acinetobacter baumannii) (UniProt Q2FD83); assay: Inhibition of Acinetobacter baumannii abeS expressed in Escherichia coli KAM32 assessed as decrease in increase in bromide accumulation
T1 sequence (whole entry): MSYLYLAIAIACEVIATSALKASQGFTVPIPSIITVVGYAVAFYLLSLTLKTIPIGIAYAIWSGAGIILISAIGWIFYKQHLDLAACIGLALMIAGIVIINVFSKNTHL
Method in brief: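 EtBr accumulation in E. coli KAM32 (lacks AcrAB, YdhE) carrying pUC18 or pVBS1 (abeS). CCCP, a proton motive force uncoupler, added to 25 μg/ml final after 20 min with substrate. Cells lysed; supernatant fluorescence read at excitation 530 nm, emission 600 nm. Relative fluorescence taken as accumulated EtBr. Mean plus SD of three independent experiments.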

Row | Compound | MIC (Acinetobacter baumannii [1]) | MIC (Acinetobacter baumannii [2]) | Ratio (Acinetobacter baumannii [3]) | Ratio (Escherichia coli [4]) | MIC (Escherichia coli [5]) | MIC (Escherichia coli [6]) | MIC (Acinetobacter baumannii [7]) | MIC (Escherichia coli [8]) | MIC (Escherichia coli [9]) | Activity (Acinetobacter baumannii [2]) | inhibition [10]
1 | O=C(N[C@H](CO)[C@H](O)c1ccc([N+](=O)[O-])cc1)C(Cl)Cl [CHLORAMPHENICOL] | 128 µg/mL (≈ 396 µM) | 64 µg/mL (≈ 198 µM) | 4 | 1 | 0.2 µg/mL (≈ 0.619 µM) | 0.2 µg/mL | 256 µg/mL (≈ 792 µM) | – | – | – | –
2 | CCn1cc(C(=O)O)c(=O)c2cc(F)c(N3CCNCC3)cc21 [NORFLOXACIN] | > 128 µg/mL | 256 µg/mL (≈ 802 µM) | 2 | 2 | 0.06 µg/mL (≈ 0.188 µM) | 0.12 µg/mL | 512 µg/mL (≈ 1600 µM) | 0.001 µg/mL | 0.001 µg/mL | – | –
3 | [Cl-].c1ccc([P+](c2ccccc2)(c2ccccc2)c2ccccc2)cc1 [TETRAPHENYLPHOSPHONIUM CHLORIDE] | > 500 µg/mL | 300 µg/mL | 5 | 2 | 8 µg/mL | 16 µg/mL | 1500 µg/mL | 0.25 µg/mL | 0.25 µg/mL | – | –
4 | COc1cc(Cc2cnc(N)nc2N)cc(OC)c1OC [TRIMETHOPRIM] | 64 µg/mL (≈ 220 µM) | 64 µg/mL (≈ 220 µM) | 1 | 2 | 0.125 µg/mL (≈ 0.431 µM) | 0.2 µg/mL | 64 µg/mL (≈ 220 µM) | – | – | – | –
5 | COC(=O)c1ccccc1-c1c2ccc(=N)cc-2oc2cc(N)ccc12.Cl [RHODAMINE123] | 128 µg/mL | 64 µg/mL | 2 | 4 | 8 µg/mL | 32 µg/mL | 128 µg/mL | – | – | – | –
6 | CN(C)[C@@H]1C(O)=C(C(N)=O)C(=O)[C@@]2(O)C(O)=C3C(=O)c4c(O)cccc4[C@@](C)(O)[C@H]3C[C@@H]12 [TETRACYCLINE] | 64 µg/mL (≈ 144 µM) | 64 µg/mL (≈ 144 µM) | 1 | 2 | 0.5 µg/mL (≈ 1.13 µM) | 1 µg/mL | 64 µg/mL (≈ 144 µM) | – | – | – | –
7 | CCBr [BROMOETHANE] | > 512 µg/mL | 128 µg/mL (≈ 1170 µM) | 8 | 4 | 2 µg/mL (≈ 18.4 µM) | 8 µg/mL | 1020 µg/mL (≈ 9400 µM) | – | – | – | –
8 | CN(C)c1ccc2cc3ccc(N(C)C)cc3nc2c1 [ACRIDINE ORANGE] | 125 µg/mL (≈ 471 µM) | 50 µg/mL (≈ 188 µM) | 4 | 5 | 16 µg/mL (≈ 60.3 µM) | 80 µg/mL | 200 µg/mL (≈ 754 µM) | – | – | – | –
9 | C[C@@H](O)[C@H]1C(=O)N2C(C(=O)O)=C(S[C@@H]3CN[C@H](C(=O)N(C)C)C3)[C@H](C)[C@H]12 | – | – | – | – | – | – | – | – | – | inactive | –
10 | CCn1cc(C(=O)O)c(=O)c2ccc(C)nc21 [NALIDIXIC ACID] | 256 µg/mL (≈ 1100 µM) | 128 µg/mL (≈ 551 µM) | 2 | 1 | 1 µg/mL (≈ 4.31 µM) | 1 µg/mL | 256 µg/mL (≈ 1100 µM) | – | – | – | –
11 | CC[C@H]1OC(=O)[C@H](C)[C@@H](O[C@H]2C[C@@](C)(OC)[C@@H](O)[C@H](C)O2)[C@H](C)[C@@H](O[C@@H]2O[C@H](C)C[C@H](N(C)C)[C@H]2O)[C@](C)(O)C[C@@H](C)C(=O)[C@H](C)[C@@H](O)[C@]1(C)O [ERYTHROMYCIN] | 32 µg/mL (≈ 43.6 µM) | 8 µg/mL (≈ 10.9 µM) | 8 | 6 | 4 µg/mL (≈ 5.45 µM) | 24 µg/mL | 64 µg/mL (≈ 87.2 µM) | < 0.05 µg/mL | 0.25 µg/mL | – | –
12 | CCCCCCCCCCCCOS(=O)(=O)[O-].[Na+] [SODIUM LAURYL SULFATE] | 128 µg/mL | 16 µg/mL | >16 | 16 | 50 µg/mL | 800 µg/mL | > 256 µg/mL | < 5 µg/mL | < 5 µg/mL | – | –
13 | C[C@H](CCC(=O)O)[C@H]1CC[C@H]2[C@@H]3CC[C@@H]4C[C@H](O)CC[C@]4(C)[C@H]3C[C@H](O)[C@]12C [DEOXYCHOLIC ACID] | 512 µg/mL (≈ 1300 µM) | 128 µg/mL (≈ 326 µM) | >16 | 25 | 125 µg/mL (≈ 318 µM) | 3120 µg/mL | > 2050 µg/mL | < 0.25 µg/mL | 5 µg/mL | – | –
14 | NCC[C@H](O)C(=O)N[C@@H]1C[C@H](N)[C@@H](O[C@H]2O[C@H](CN)[C@@H](O)[C@H](O)[C@H]2O)[C@H](O)[C@H]1O[C@H]1O[C@H](CO)[C@@H](O)[C@H](N)[C@H]1O [AMIKACIN] | 256 µg/mL (≈ 437 µM) | 256 µg/mL (≈ 437 µM) | 1 | 2 | 1 µg/mL (≈ 1.71 µM) | 2 µg/mL | 256 µg/mL (≈ 437 µM) | 0.15 µg/mL | 0.15 µg/mL | – | –
15 | CO[C@H]1/C=C/O[C@@]2(C)Oc3c(C)c(O)c4c(O)c(c(/C=N/N5CCN(C)CC5)c(O)c4c3C2=O)NC(=O)/C(C)=C\C=C\[C@H](C)[C@H](O)[C@@H](C)[C@@H](O)[C@@H](C)[C@H](OC(C)=O)[C@@H]1C [RIFAMPIN] | 2 µg/mL (≈ 2.43 µM) | 2 µg/mL (≈ 2.43 µM) | – | – | – | – | 2 µg/mL (≈ 2.43 µM) | – | – | – | –
16 | CO[C@@H]1[C@@H](OC(N)=O)[C@@H](O)[C@H](Oc2ccc3c(O)c(NC(=O)c4ccc(O)c(CC=C(C)C)c4)c(=O)oc3c2C)OC1(C)C [NOVOBIOCIN] | 84 µg/mL (≈ 137 µM) | 40 µg/mL (≈ 65.3 µM) | 3 | 5 | 4 µg/mL (≈ 6.53 µM) | 20 µg/mL | 120 µg/mL (≈ 196 µM) | < 0.5 µg/mL | < 0.5 µg/mL | – | –
17 | C[C@@H](O)[C@H]1C(=O)N2C(C(=O)O)=C(SCCNC=N)C[C@H]12 | – | – | – | – | – | – | – | – | – | inactive | –
18 | C[n+]1ccc(-c2cc[n+](C)cc2)cc1.[Cl-].[Cl-] [PARAQUAT DICHLORIDE] | 800 µg/mL | 400 µg/mL | 2 | 2 | 64 µg/mL | 128 µg/mL | 800 µg/mL | < 2.5 µg/mL | < 2.5 µg/mL | – | –
19 | N#CC(C#N)=NNc1cccc(Cl)c1 | – | – | – | – | – | – | – | – | – | – | Active
20 | N=C(NCCCCCCNC(=N)NC(=N)Nc1ccc(Cl)cc1)NC(=N)Nc1ccc(Cl)cc1 [CHLORHEXIDINE] | 32 µg/mL (≈ 63.3 µM) | 16 µg/mL (≈ 31.7 µM) | 2 | 2 | 2 µg/mL (≈ 3.96 µM) | 4 µg/mL | 32 µg/mL (≈ 63.3 µM) | – | – | – | –
21 | CC(C)(O/N=C(\C(=O)N[C@@H]1C(=O)N2C(C(=O)[O-])=C(C[n+]3ccccc3)CS[C@H]12)c1csc(N)n1)C(=O)O | – | – | – | – | – | – | – | – | – | inactive | –
22 | N=C(N)c1ccc(-c2cc3ccc(C(=N)N)cc3[nH]2)cc1 [DAPI] | 2 µg/mL (≈ 7.21 µM) | 0.5 µg/mL (≈ 1.8 µM) | 4 | 4 | 0.5 µg/mL (≈ 1.8 µM) | 2 µg/mL | 2 µg/mL (≈ 7.21 µM) | – | – | – | –

Reference: ChEMBL document CHEMBL1671677, “Role of AbeS, a novel efflux pump of the SMR family of transporters, in resistance to antimicrobial agents in Acinetobacter baumannii” (2009)
